Source: ChEMBL document CHEMBL1124703, “Analogues of carbamyl aspartate as inhibitors of dihydroorotase: preparation of boronic acid transition-state analogues and a zinc chelator carbamylhomocysteine” (J Med Chem, 1990)
One block for each molecule: values may come before it.

How the values were obtained:
[1] = target: Multifunctional protein CAD (Homo sapiens, UniProt P27708); test: Inhibitory activity against Dihydroorotase (DHO) at pH 6.0; design: species or system Cricetulus griseus
L1210 [2] = test: Uptake in L1210 cells at a concentration of 210 uM after 24 hr; settings: Mus musculus, L1210, 24 h
L1210 [3] = test: Inhibitory activity against murine L1210 cell growth at a concentration of 250 uM after 0h; assay type: functional, Mus musculus
Procedure, shortened: (§1)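 Murine L1210 cells kept in DMEM with 10% FCS and L-glutamine and harvested in log phase. About 1×10^5 cells/mL held 24 h in depleted medium before drug or DMSO vehicle was added. Trypan blue-excluding cells counted by hemacytometer at 0, 24 and 48 h. Three flasks per concentration and six controls; reported as % survival versus control.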

L1210 [4] = test: Inhibitory activity against murine L1210 cell growth at a concentration of 250 uM after 24 hr; assay type: functional, Mus musculus; procedure, shortened: as §1
L1210 [5] = test: Inhibitory activity against murine L1210 cell growth at a concentration of 250 uM after 8 hr; assay type: functional, Mus musculus
L1210 [6] = test: Inhibitory activity against murine L1210 cell growth at a concentration of 100 uM after 0h; assay type: functional, Mus musculus; procedure, shortened: as §1
L1210 [7] = test: Inhibitory activity against murine L1210 cell growth at a concentration of 100 uM after 48 hr
L1210 [8] = test: Inhibitory activity against murine L1210 cell growth at a concentration of 100 uM after 24 hr; assay type: functional, Mus musculus; procedure, shortened: as §1

Chain of Multifunctional protein CAD (P27708 whole entry): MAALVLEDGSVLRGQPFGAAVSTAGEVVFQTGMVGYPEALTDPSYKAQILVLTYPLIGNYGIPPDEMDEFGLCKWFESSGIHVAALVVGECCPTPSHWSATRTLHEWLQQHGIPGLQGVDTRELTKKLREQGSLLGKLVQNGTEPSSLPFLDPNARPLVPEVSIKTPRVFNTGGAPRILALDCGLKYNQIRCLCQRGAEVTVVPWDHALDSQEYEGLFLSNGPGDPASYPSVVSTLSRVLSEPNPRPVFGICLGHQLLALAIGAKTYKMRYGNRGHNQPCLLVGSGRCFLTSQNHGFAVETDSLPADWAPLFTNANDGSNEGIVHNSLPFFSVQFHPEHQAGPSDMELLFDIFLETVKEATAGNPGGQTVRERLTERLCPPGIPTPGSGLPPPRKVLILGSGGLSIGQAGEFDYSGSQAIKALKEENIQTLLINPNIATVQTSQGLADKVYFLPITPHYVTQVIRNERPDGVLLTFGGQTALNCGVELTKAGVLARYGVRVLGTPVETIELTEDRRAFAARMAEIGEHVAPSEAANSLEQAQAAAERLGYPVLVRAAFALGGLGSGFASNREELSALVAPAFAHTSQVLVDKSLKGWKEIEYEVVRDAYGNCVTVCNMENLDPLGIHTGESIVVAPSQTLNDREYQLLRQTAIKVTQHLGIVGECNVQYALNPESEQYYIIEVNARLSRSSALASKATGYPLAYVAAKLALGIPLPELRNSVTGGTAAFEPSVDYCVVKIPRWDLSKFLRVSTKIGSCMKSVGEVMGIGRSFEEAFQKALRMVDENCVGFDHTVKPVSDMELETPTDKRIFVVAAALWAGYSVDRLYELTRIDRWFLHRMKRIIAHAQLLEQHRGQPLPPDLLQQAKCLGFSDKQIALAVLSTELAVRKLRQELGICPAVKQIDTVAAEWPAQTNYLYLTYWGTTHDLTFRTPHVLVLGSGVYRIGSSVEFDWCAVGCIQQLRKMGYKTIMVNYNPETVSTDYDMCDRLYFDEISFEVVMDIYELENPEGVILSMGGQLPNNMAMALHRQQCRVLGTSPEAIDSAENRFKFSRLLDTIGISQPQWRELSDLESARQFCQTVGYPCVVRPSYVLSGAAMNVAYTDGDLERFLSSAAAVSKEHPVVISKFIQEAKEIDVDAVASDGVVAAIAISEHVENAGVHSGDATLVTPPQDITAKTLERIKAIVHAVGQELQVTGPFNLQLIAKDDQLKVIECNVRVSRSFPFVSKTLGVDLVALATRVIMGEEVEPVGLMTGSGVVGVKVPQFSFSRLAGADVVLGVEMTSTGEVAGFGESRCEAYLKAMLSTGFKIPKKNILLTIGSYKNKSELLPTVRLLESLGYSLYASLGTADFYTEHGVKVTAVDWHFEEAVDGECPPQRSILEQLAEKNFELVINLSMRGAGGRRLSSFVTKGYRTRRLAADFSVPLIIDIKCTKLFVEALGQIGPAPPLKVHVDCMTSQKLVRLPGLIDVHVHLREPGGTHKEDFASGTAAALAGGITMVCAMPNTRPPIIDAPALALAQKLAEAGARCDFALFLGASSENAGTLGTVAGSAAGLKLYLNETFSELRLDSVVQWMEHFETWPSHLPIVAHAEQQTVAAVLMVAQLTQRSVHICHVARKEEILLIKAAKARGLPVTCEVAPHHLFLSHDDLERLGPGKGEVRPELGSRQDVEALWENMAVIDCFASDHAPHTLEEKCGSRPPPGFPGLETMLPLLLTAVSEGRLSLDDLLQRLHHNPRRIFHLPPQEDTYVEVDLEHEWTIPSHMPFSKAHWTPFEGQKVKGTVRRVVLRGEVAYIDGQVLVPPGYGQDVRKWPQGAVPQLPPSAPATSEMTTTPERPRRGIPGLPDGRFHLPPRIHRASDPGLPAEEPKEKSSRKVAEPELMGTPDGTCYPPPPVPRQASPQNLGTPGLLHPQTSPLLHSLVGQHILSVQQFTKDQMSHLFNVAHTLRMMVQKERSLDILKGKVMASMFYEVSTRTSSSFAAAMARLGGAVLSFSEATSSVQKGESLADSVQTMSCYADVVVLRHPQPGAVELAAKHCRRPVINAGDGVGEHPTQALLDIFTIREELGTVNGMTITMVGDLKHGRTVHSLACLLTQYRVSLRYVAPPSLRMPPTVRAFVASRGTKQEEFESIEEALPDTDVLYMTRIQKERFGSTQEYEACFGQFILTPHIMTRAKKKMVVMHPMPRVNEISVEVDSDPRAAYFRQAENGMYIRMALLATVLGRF

Ki [1]: 5.07 µM
Compound: CCOC(=O)C(CB(O)O)NC(N)=O (stereo not drawn)
Uptake at 210 µM (L1210 [2]): 0.09%

Compound: NC(=O)BCCNC(CC(=O)O)C(=O)O (stereo not drawn) [BOROCARBAMYLETHYL ASPARTATE]
Cell survival (L1210 [3]): 114
Cell survival (L1210 [4]): 66
Cell survival (L1210 [5]): 80

Compound: O=C(O)C[C@H](NC(=O)CP(=O)(O)O)C(=O)O [PALA]
Cell survival (L1210 [6]): 96
Cell survival (L1210 [7]): 22
Cell survival (L1210 [8]): 28
